Bioassay records as filed in PubChem.
EBV gp42 block = Epstein-Barr virus gp42 inhibitors, primary screen, biochemical, uHTS, fluorescence polarization; Fluorescence polarization binding assay, mP read-out; actives 0.42% (n = 220,000); Glycoprotein 42 (Epstein-Barr virus (strain AG876)), Q1HVG2; inhibition, % (tested at 21.74 µM); in the data active = inhibition above about 50%
WT yeast gro inh = growth inhibition of WT strain, primary screen, mitochondrial fusion inhibitor project, WT and mutant strains, chemical genetic. mitochondrial fusion phenotypic screen. inhibition, % at 10 µM. actives 2.1% (n = 190,000). AID 1362, 2008; in the data active = inhibition above about 58%; tested in S. cerevisiae
eIF4E 4G PPI = eIF4E–eIF4G protein interaction inhibitors, primary screen, biochemical, uHTS, TR-FRET, eIF4GI fragment. inhibition, % at 21.7 µM. actives 0.37% (n = 220,000). AID 782, 2007. TR-FRET eIF4E-eIF4GI(517-606) binding, 2 h. Eukaryotic translation initiation factor 4E (Mus musculus) + Eukaryotic translation …
14-3-3 Bad inh = inhibitors of 14-3-3 zeta/Bad binding, primary screen, biochemical, TR-FRET, bovine 14-3-3 zeta. 14-3-3 protein zeta/delta (Bos taurus), P63103. TR-FRET 14-3-3zeta/Dy647-pBad peptide displacement, 1 h. inhibition, % at 21.7 µM. actives 0.71% (n = 220,000);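 active = inhibition above about 70%, limit read from the data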
NCF1 inh = p47phox/p22phox peptide binding inhibitors, primary screen, biochemical, uHTS, NADPH oxidase regulatory subunit | Neutrophil cytosol factor 1 (Homo sapiens), P14598 | fluorescence polarization, 2 h | inhibition, % at 24.7 µM | actives 0.53% (n = 220,000)
Target sequence (P14598 whole entry, looked up): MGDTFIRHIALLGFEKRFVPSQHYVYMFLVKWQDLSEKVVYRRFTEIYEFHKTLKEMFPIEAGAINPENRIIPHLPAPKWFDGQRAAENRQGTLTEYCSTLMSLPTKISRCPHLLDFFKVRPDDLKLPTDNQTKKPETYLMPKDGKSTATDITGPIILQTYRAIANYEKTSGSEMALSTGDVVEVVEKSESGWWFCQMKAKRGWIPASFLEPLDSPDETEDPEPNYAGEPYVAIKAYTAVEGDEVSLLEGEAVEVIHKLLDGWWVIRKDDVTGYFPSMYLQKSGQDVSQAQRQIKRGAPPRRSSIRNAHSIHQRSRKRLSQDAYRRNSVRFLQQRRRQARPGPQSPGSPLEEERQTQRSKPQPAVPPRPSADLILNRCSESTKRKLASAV
RBBP9 inhibitor = human RBBP9 inhibitors, primary screen, biochemical, fluorescence polarization, FP-Rh probe, HTS; Serine hydrolase RBBP9 (Homo sapiens), O75884; recombinant RBBP9; inhibition, % at 7.94 µM; actives 0.2% (n = 220,000); AID 1515, 2009;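 active = inhibition above the campaign mean of all tested compounds plus 3 SD, cut at about 14% in these data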
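System: RBBP9 protein / Quantity: 2.5 µM RBBP9 dispensing solution, before mixing / Also added: Serine-hydrolase probe FP-Rh, 375 nM pre-mixing / Dosing: 7.94 µM single dose, 0.794% DMSO / Timing: enzyme-compound preincubation 30 min, then probe labeling 45 min, 25 °C / Signal: FP readout at 525/598 nm / Controls: DMSO-treated enzyme wells and wells lacking RBBP9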
Numbers stand for hits; . = inactive; / = no result shown; [ ] = another dose, or the depositor's remark. Compounds with a hit are over-represented: about 3.7% of the library has one in this group of screens.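 Rule for the calls, unless noted: active = inhibition above about 30% (limit read from the data); inactive = the rest.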

SMILES	EBV gp42 block	WT yeast gro inh	eIF4E 4G PPI	14-3-3 Bad inh	NCF1 inh	RBBP9 inhibitor
Cc1onc(-c2ccccc2)c1C(=O)NNC(=S)NC(=O)c1ccc2c(c1)OCO2	.	/	.	.	.	.
COc1cccc(N2CCN(C3C4CC5CC(C4)CC3C5)CC2)c1 (stereo not drawn)	.	.	.	87.8	.	.
CCCNC(=S)Nc1cccc(C(F)(F)F)c1	.	.	.	.	.	.
O=C(Nc1cccc(Cl)c1)Nc1nnc(-c2ccncc2)s1	.	.	.	81	.	.
COCCN=c1scc(-c2ccco2)n1/N=C/c1ccc(O)c(O)c1O	73.6	.	44.7	.	.	24.3
O=C(NCCN1CCOCC1)c1cc2n(n1)C(C(F)(F)F)CC(c1ccc(F)cc1)N2 (stereo not drawn)	.	.	.	.	.	.
CCOc1cccc(C(=O)NC(=S)Nc2ccccc2)c1	.	.	.	.	.	.
CCC(C)c1ccc(NC(=S)Nc2ccc(OC)c(OC)c2)cc1 (stereo not drawn)	.	72.0	.	.	.	.
O=C(CSc1ncn[nH]1)CSc1ncn[nH]1	.	.	.	.	.	.
CC(NC(=O)c1ccc(Cn2cc([N+](=O)[O-])cn2)o1)c1ccccc1 (stereo not drawn)	.	.	36[fluorescence artefact?]	.	.	.
O=S(=O)(Nc1ccc(N=Nc2ccc(O)c3ccccc23)cc1)c1ccccc1	.	59	.	.	.	.
OC(COCc1ccc2c(c1)OCO2)CN1CCN(Cc2ccccc2)CC1 (stereo not drawn)	.	.	.	79	.	.
O=C1/C(=C/c2ccco2)CCc2ccccc21	.	.	.	.	.	.
O=C(O)CCCCCNC(=O)C(=O)C1C(=O)Nc2ccccc21 (stereo not drawn)	.	/	.	.	.	.
CCOC(=O)c1c(C)[nH]c(C2=NNC(=Nc3ccccc3)SC2)c1C	.	65.3	.	.	.	.
CCOc1ccc(-n2nnnc2SCC(=O)NNC(=O)c2ccco2)cc1	.	.	.	.	/	.
COc1ccc(-n2c3c(c(=O)[nH]c2=O)C(NS(=O)(=O)c2ccc(Cl)cc2)(C(F)(F)F)C(=O)N3)cc1 (stereo not drawn)	.	/	.	.	.	.
Oc1ccc(N=Cc2ccc(O)c(O)c2)cc1	.	.	.	85.9[fluorescence artefact?]	.	.
O=C(Nc1ccc(Br)cc1)C1OCCc2ccccc21 (stereo not drawn)	.	/	.	.	.	.
CCn1c(CSc2n[nH]c(N)n2)nc2cc(C(=O)O)ccc21	64.0	.	.	.	.	.
Cc1ccc(C2C(C(=O)c3ccco3)=C(O)C(=O)N2c2nnc(C)s2)cc1 (stereo not drawn)	77	.	.	.	.	.
O=C1CC(N(CCc2ccccc2)C(=S)Nc2ccccc2)C(=O)N1c1ccc(Br)cc1 (stereo not drawn)	.	70	.	.	.	.
Cn1c(N/N=C/c2c[nH]c3ccccc23)nc2ccccc21	.	.	.	.	.	.
Cc1ccc(NC(=S)NCCC(c2ccccc2)c2ccccc2)c(C)c1	.	65.1	.	.	.	.
O=C(CSc1nnc(Cc2ccccc2)n1-c1ccc(F)cc1)N1CCOCC1	.	.	.	.	.	.
SMILES	EBV gp42 block	WT yeast gro inh	eIF4E 4G PPI	14-3-3 Bad inh	NCF1 inh	RBBP9 inhibitor
COc1ccc(C(=O)c2ccc(OC)c3cccc(O)c23)cc1OC	.	.	.	.	.	.
COc1ccc(NC(=O)COC(=O)c2ccc(S(=O)(=O)N(C)c3ccccc3OC)cc2)c(OC)c1	.	.	.	.	.	.
O=C(c1ccc(CSc2ccc(Cl)cc2)cc1)N1CCCC1	.	.	.	.	.	.
CCOC(=O)C1(CCOc2ccccc2)CCN(Cc2nccn2CC)CC1	.	.	.	.	.	.
O=C(CN1C(=O)S/C(=C\c2ccc(Cl)cc2)C1=O)NNC(=O)c1ccccc1O	.	.	33	77[fluorescence artefact?]	49	.
N/C(=N\OC(=O)c1cccc2ccccc12)c1ccc(Br)cc1	.	77	.	.	.	.
CC1CCN(C(=S)c2cn(Cc3cccc(F)c3)c3ccccc23)CC1	.	71.3	.	.	.	.
